# From ChEMBL document CHEMBL1255300, “Pharmacodynamics of the antibacterial effect and emergence of resistance to tomopenem, formerly RO4908463/CS-023, in an in vitro pharmacokinetic model of Staphylococcus aureus infection” (Antimicrob Agents Chemother, 2008)
# Legend:
# Type in all cases: functional
# Staphylococcus aureus [1] = assay: T>MIC for 4-log drop in count in methicillin-resistant Staphylococcus aureus 33815 in in vitro pharmacokinetic model after 24 hrs using 10^8 CFU/ml inoculum
# Staphylococcus aureus [2] = assay: Antibacterial activity against methicillin-resistant Staphylococcus aureus 33820 infected in in vitro pharmacokinetic model assessed as time required to 99.9% killing at 1500 mg, iv every 8 hrs using 10^6 CFU/ml inoculum
# Staphylococcus aureus [3] = assay: AUBKC (0 to 24 hrs) in methicillin-resistant Staphylococcus aureus 33829 infected in in vitro pharmacokinetic model at 1500 mg, iv every 8 hrs using 10^6 CFU/ml inoculum
# In short: (§1)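 Single-compartment dilutional in vitro PK model at 37°C in 10% Mueller-Hinton broth, stirred, flow 132 ml/h. […] Inoculum 10^6 CFU/ml added 45 min before dosing, or 10^8 CFU/ml run overnight. Viable counts with β-lactamase neutralisation. AUBKC by log-linear trapezoidal rule, at least triplicate.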
# Staphylococcus aureus [4] = assay: AUBKC (0 to 24 hrs) in methicillin-resistant Staphylococcus aureus 33815 infected in in vitro pharmacokinetic model at 1500 mg, iv every 8 hrs using 10^6 CFU/ml inoculum; in short: as §1
# Staphylococcus aureus [5] = assay: AUBKC (0 to 48 hrs) in methicillin-resistant Staphylococcus aureus 33922 infected in in vitro pharmacokinetic model at 750 mg, iv every 8 hrs using 10^6 CFU/ml inoculum; in short: as §1
# Staphylococcus aureus [6] = assay: AUBKC (0 to 48 hrs) in methicillin-resistant Staphylococcus aureus 33921 infected in in vitro pharmacokinetic model at 1500 mg, iv every 8 hrs using 10^6 CFU/ml inoculum; in short: as §1
# Staphylococcus aureus [7] = assay: Antibacterial activity against methicillin-resistant Staphylococcus aureus 33827 infected in in vitro pharmacokinetic model assessed as reduction in viable count at 750 mg, iv every 8 hrs measured after 24 hrs using 10^8 CFU/ml inoculum
# In short: (§2)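 Single-compartment dilutional in vitro PK model, 10% Mueller-Hinton broth, 37°C, stirred, dilution 132 ml/h. […] Inoculum 10^6 CFU/ml (added 45 min pre-dose) or 10^8 CFU/ml (run overnight). Viable counts by spiral plating, beta-lactamase neutralization, detection limit 10^2 CFU/ml. At least triplicate.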
# Staphylococcus aureus [8] = assay: Antibacterial activity against methicillin-resistant Staphylococcus aureus 33922 infected in in vitro pharmacokinetic model assessed as reduction in viable count at 1500 mg, iv every 8 hrs measured after 12 hrs using 10^8 CFU/ml inoculum
# Staphylococcus aureus [9] = assay: Antibacterial activity against methicillin-resistant Staphylococcus aureus 33922 infected in in vitro pharmacokinetic model assessed as reduction in viable count at 1500 mg, iv every 8 hrs measured after 24 hrs using 10^8 CFU/ml inoculum
# Staphylococcus aureus [10] = assay: Antibacterial activity against methicillin-sensitive Staphylococcus aureus 5956 by broth dilution method
# Staphylococcus aureus [11] = assay: Antibacterial activity against methicillin-resistant Staphylococcus aureus 33829 by broth dilution method
# In short: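 MIC by CLSI broth dilution, or by broth dilution in 10% Mueller-Hinton broth at nondoubling dilutions.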
# Staphylococcus aureus [12] = assay: Antibacterial activity against methicillin-resistant Staphylococcus aureus 33815 by broth dilution method
# In short: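 Standard CLSI broth dilution MIC.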
# Staphylococcus aureus [13] = assay: Antibacterial activity against methicillin-resistant Staphylococcus aureus 33820 by 10% MH broth method
# In short: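 Broth dilution MIC per CLSI, run in 10% Mueller-Hinton broth at nondoubling dilutions.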
# Staphylococcus aureus [14] = assay: Antibacterial activity against methicillin-resistant Staphylococcus aureus 33827 infected in in vitro pharmacokinetic model assessed as reduction in viable count at 1500 mg, iv every 8 hrs measured after 36 hrs using 10^8 CFU/ml inoculum; in short: as §2
# Staphylococcus aureus [15] = assay: Antibacterial activity against methicillin-resistant Staphylococcus aureus 33827 infected in in vitro pharmacokinetic model assessed as time required to 99.9% killing at 1500 mg, iv every 8 hrs using 10^8 CFU/ml inoculum; in short: as §2
# Staphylococcus aureus [16] = assay: AUBKC (0 to 48 hrs) in against methicillin-resistant Staphylococcus aureus 33815 infected in in vitro pharmacokinetic model at 750 mg, iv every 8 hrs using 10^8 CFU/ml inoculum; in short: as §1
# Staphylococcus aureus [17] = assay: Antibacterial activity against methicillin-resistant Staphylococcus aureus 33829 in in vitro pharmacokinetic model assessed as viable count at 6 times of MIC
# In short: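 Preexposure population analysis: time-zero model samples plated on nutrient agar without drug and with drug at multiples of the 10% broth MIC. Growth reported as log CFU/ml, detection limit 2 log10.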
# Staphylococcus aureus [18] = assay: Antibacterial activity against methicillin-resistant Staphylococcus aureus 33820 infected in in vitro pharmacokinetic model assessed as reduction in viable count at 750 mg, iv every 8 hrs measured after 36 hrs using 10^6 CFU/ml inoculum
# In short: (§3)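 Single-compartment dilutional in vitro PK model, 37°C, stirred, in 10% Mueller-Hinton broth. […] Inoculum 10^6 CFU/ml from a 24-h plate culture was added 45 min before dosing. Viable counts by spiral plating on nutrient agar with β-lactamase neutralization. Log change was taken from time 0; detection limit 10^2 CFU/ml; at least triplicate.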
# Staphylococcus aureus [19] = assay: T>MIC for 1-log drop in count in methicillin-resistant Staphylococcus aureus 33820 in in vitro pharmacokinetic model after 24 hrs using 10^6 CFU/ml inoculum
# Staphylococcus aureus [20] = assay: T>MIC for 3-log drop in count in methicillin-resistant Staphylococcus aureus 33922 in in vitro pharmacokinetic model after 24 hrs using 10^6 CFU/ml inoculum
# Staphylococcus aureus [21] = assay: T>MIC for 4-log drop in count in methicillin-resistant Staphylococcus aureus 33820 in in vitro pharmacokinetic model after 24 hrs using 10^6 CFU/ml inoculum
# Staphylococcus aureus [22] = assay: T>MIC for 1-log drop in count in methicillin-resistant Staphylococcus aureus 33827 in in vitro pharmacokinetic model after 24 hrs using 10^8 CFU/ml inoculum
# Staphylococcus aureus [23] = assay: T>MIC for 4-log drop in count in methicillin-sensitive Staphylococcus aureus 5956 in in vitro pharmacokinetic model after 24 hrs using 10^8 CFU/ml inoculum
# In short: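 Dose-ranging: 7–13 simulated regimens per strain giving T>MIC of 0–100% (MIC from 10% MHB), at 106 or 10^8 CFU/ml as stated.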
# Staphylococcus aureus [24] = assay: Antibacterial activity against methicillin-sensitive Staphylococcus aureus 5956 infected in in vitro pharmacokinetic model assessed as reduction in viable count at 1500 mg, iv every 8 hrs measured after 24 hrs using 10^6 CFU/ml inoculum
# Staphylococcus aureus [25] = assay: Antibacterial activity against methicillin-resistant Staphylococcus aureus 33922 infected in in vitro pharmacokinetic model assessed as reduction in viable count at 1500 mg, iv every 8 hrs measured after 36 hrs using 10^6 CFU/ml inoculum
# Staphylococcus aureus [26] = assay: Antibacterial activity against methicillin-resistant Staphylococcus aureus 33922 infected in in vitro pharmacokinetic model assessed as reduction in viable count at 1500 mg, iv every 8 hrs measured after 48 hrs using 10^6 CFU/ml inoculum
# Staphylococcus aureus [27] = assay: Antibacterial activity against methicillin-resistant Staphylococcus aureus 33815 infected in in vitro pharmacokinetic model assessed as reduction in viable count at 1500 mg, iv every 8 hrs measured after 48 hrs using 10^6 CFU/ml inoculum; in short: as §3
smiles,measurement,setting,value
C[C@@H](O)[C@H]1C(=O)N2C(C(=O)O)=C(S[C@H]3C[C@@H](C(=O)N4CC[C@H](NC(=O)CNC(=N)N)C4)N(C)C3)[C@H](C)[C@H]12 [TOMOPENEM],fT>MIC,Staphylococcus aureus [1],6.5%
same,Time,Staphylococcus aureus [2],12 h
same,AUBC,Staphylococcus aureus [3],30 log10CFU/ml.hr
same,AUBC,Staphylococcus aureus [4],12.5 log10CFU/ml.hr
same,AUBC,Staphylococcus aureus [5],27.7 log10CFU/ml.hr
same,AUBC,Staphylococcus aureus [6],38.1 log10CFU/ml.hr
same,log10CFU/ml,Staphylococcus aureus [7],5.2
same,log10CFU/ml,Staphylococcus aureus [8],1.5
same,log10CFU/ml,Staphylococcus aureus [9],5
same,MIC,Staphylococcus aureus [10],0.06 µg/mL
same,MIC,Staphylococcus aureus [11],2 µg/mL
same,MIC,Staphylococcus aureus [12],16 µg/mL
same,MIC,Staphylococcus aureus [13],6 µg/mL
same,log10CFU/ml,Staphylococcus aureus [14],6
same,Time,Staphylococcus aureus [15],12 h
same,AUBC,Staphylococcus aureus [16],119 log10CFU/ml.hr
same,log10CFU/ml,Staphylococcus aureus [17],2.7
same,log10CFU/ml,Staphylococcus aureus [18],4.2
same,fT>MIC,Staphylococcus aureus [19],9.9%
same,fT>MIC,Staphylococcus aureus [20],9.4%
same,fT>MIC,Staphylococcus aureus [21],36.2%
same,fT>MIC,Staphylococcus aureus [22],19.5%
same,fT>MIC,Staphylococcus aureus [23],20.1%
same,log10CFU/ml,Staphylococcus aureus [24],4.4
same,log10CFU/ml,Staphylococcus aureus [25],4.2
same,log10CFU/ml,Staphylococcus aureus [26],4.2
same,log10CFU/ml,Staphylococcus aureus [27],4.2
